Data from ChEMBL document CHEMBL1153722, “Design, synthesis, and characterization of peptide-based rab geranylgeranyl transferase inhibitors” (J Med Chem, 2009).
Peptide text beside a SMILES is read from it. * marks the point of attachment. Hydrocinnamoyl = O=C(CCc1ccccc1)*

Species: Rattus norvegicus
Assay: Inhibition of rat recombinant Rab geranylgeranyltransferase at 100 uM in presence of canine Rab7 and rat REP1 NBD-FPP based continuous fluorimetric assay
Procedure, shortened: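 Continuous fluorometric assay in 96/384-well format: 3 μM Rab7, 3 μM REP1, 9 μM NBD-FPP and 400 nM RabGGTase, with or without inhibitor. […] IC50 was calculated from three independent measurements.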
Work on CCCCCCCCCCCOc1ccc(C(=O)N[C@@H](Cc2ccc(O)cc2)C(=O)N[C@@H](Cc2ccc(O)cc2)C(=O)N[C@@H](Cc2ccc(O)cc2)C(=O)OCCCl)cc1 yielded an inhibition of 107%.
For O=C(N[C@@H](Cc1ccc(O)cc1)C(=O)N[C@@H](Cc1ccc(O)cc1)C(=O)N[C@@H](Cc1ccc(O)cc1)C(=O)NCc1ccccc1)c1ccc(F)cc1F, the inhibition was 70%.
COC(=O)[C@H](CO)NC(=O)CNC(=O)[C@H](Cc1ccccc1)NC(=O)c1csc(-c2cccs2)n1 showed an inhibition of 123%.
Molecule CCCCCCCCCCC(=O)N[C@@H](Cc1ccc(O)cc1)C(=O)N[C@@H](Cc1c[nH]cn1)C(=O)N[C@@H](Cc1ccc(O)cc1)C(=O)OCCN has an inhibition of 61%.
C[C@@H](O)[C@H](NC(=O)/C=C/c1ccccc1)C(=O)N[C@@H](Cc1ccccc1)C(=O)N[C@@H](CCC(N)=O)C(N)=O showed an inhibition of 78%.
In the case of CC(C)(C)Oc1ccc(C[C@H](NC(=O)CNC(=O)[C@H](Cc2ccc(OC(C)(C)C)cc2)NC(=O)c2coc(-c3ccccc3)n2)C(=O)O)cc1, the inhibition is reported as 75%.
NC(=O)CC[C@H](NC(=O)[C@H](Cc1ccccc1)NC(=O)CNC(=O)CCc1ccccc1)C(=O)NC1CCCCC1 was tested, and the inhibition was 50%.
C[C@H](NC(=O)[C@@H](NC(=O)c1ccc(-c2ccccc2)cc1)[C@@H](C)O)C(=O)N[C@@H](CCC(=O)O)C(=O)OCCCCO gave an inhibition of 101%.
Molecule Cc1nc(C)c(C(=O)OC[C@H](NC(=O)[C@H](C)NC(=O)[C@H](COC(=O)c2oc(C)nc2C)NC(=O)c2coc(-c3ccccc3)n2)C(=O)O)o1 has an inhibition of 95%.
Molecule CCCCCc1ccc(/C=C/C(=O)N[C@H](Cc2cnc[nH]2)C(=O)N[C@@H](Cc2ccc(O)cc2)C(=O)N[C@@H](Cc2ccccc2)C(=O)O)cc1 has an inhibition of 17%.
CC(C)C[C@H](NC(=O)[C@H](COC(C)(C)C)NC(=O)[C@H](Cc1ccccc1)NC(=O)CCc1ccccc1)C(=O)O was tested, and the inhibition was 88%.
O=C(CCc1ccc(F)cc1)N[C@@H](Cc1ccc(O)cc1)C(=O)NCC(=O)N[C@@H](Cc1ccc(O)cc1)C(=O)Nc1ccccc1 was tested, and the inhibition was 99%.
NCCCC[C@H](NC(=O)CCc1ccccc1)C(=O)N[C@@H](Cc1c[nH]cn1)C(=O)N[C@@H](CO)C(=O)O (Hydrocinnamoyl-Lys-His-Ser-OH) showed an inhibition of 89%.
CCCCCCCCCCCC(=O)N[C@@H](Cc1c[nH]cn1)C(=O)N[C@@H](Cc1c[nH]cn1)C(=O)N[C@@H](Cc1ccc(O)cc1)C(=O)NCCCn1ccnc1 gave an inhibition of 124%.
In the case of NC(=O)[C@H](Cc1ccc(O)cc1)NC(=O)CCNC(=O)[C@H](Cc1c[nH]cn1)NC(=O)OCc1ccccc1, the inhibition is reported as 89%.
Work on O=C(N[C@@H](Cc1ccc(O)cc1)C(=O)N[C@@H](Cc1ccc(O)cc1)C(=O)N[C@@H](Cc1ccc(O)cc1)C(=O)O)OCc1ccccc1 yielded an inhibition of 51%.
CC(C)C[C@H](NC(=O)[C@H](COC(C)(C)C)NC(=O)[C@H](Cc1ccccc1)NC(=O)/C=C/c1ccc(F)cc1)C(=O)Nc1nccs1 was tested, and the inhibition was 112%.
In the case of COc1ccc(C[C@@H](C(=O)N(C)[C@@H](Cc2ccccc2)C(=O)O)N(C)C(=O)[C@@H](Cc2ccc(O)cc2)NC(=O)CCc2ccccc2)cc1, the inhibition is reported as 46%.
Work on CC[C@H](C)[C@H](NC(=O)c1ccc(-c2ccccc2)cc1)C(=O)N[C@@H](C(=O)N[C@@H](CCC(N)=O)C(=O)OC)C(C)C yielded an inhibition of 94%.
COC(=O)[C@H](CC(C)C)NC(=O)[C@H](COC(C)(C)C)NC(=O)[C@H](Cc1ccccc1)NC(=O)/C=C/c1ccc(F)cc1 was tested, and the inhibition was 57%.
CCCCCCCCCCCCCCCC(=O)N[C@@H](Cc1ccc(O)cc1)C(=O)N[C@@H](Cc1ccc(O)cc1)C(=O)N[C@@H](Cc1ccc(O)cc1)C(=O)NCCCn1ccnc1 showed an inhibition of 85%.
In the case of NC(=O)CC[C@H](NC(=O)[C@H](Cc1ccccc1)NC(=O)[C@H](CO)NC(=O)CCc1ccccc1)C(N)=O (Hydrocinnamoyl-Ser-Phe-Gln-NH2), the inhibition is reported as 106%.
CCCCCCCCCCC(=O)N[C@@H](Cc1c[nH]cn1)C(=O)N[C@@H](Cc1c[nH]cn1)C(=O)N[C@@H](CO)C(=O)Nc1ccccn1 gave an inhibition of 61%.
Work on O=C(CNC(=O)c1coc(-c2ccccc2)n1)N[C@@H](Cc1cn(C(c2ccccc2)(c2ccccc2)c2ccccc2)cn1)C(=O)N[C@@H](Cc1ccccc1)C(=O)O yielded an inhibition of 77%.
